{"source": "paper PMC8247328", "about": "(British Journal of Clinical Pharmacology, 2020)", "key": {"[1]": {"system": "mitochondrial function in the visual cortex", "experiment": "31P-MRS of the visual cortex before, during and after visual stimulation", "assay_type": "in vivo, human", "settings": "Part 2, 25 mg s.c. once daily 28 d", "in_short": "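At 3 T, a 6-cm 31P transmit/receive surface coil was placed over the visual cortex, positioned using a 10-mm water sphere on 1H images. Adiabatic pulse-acquire (TR 2 s, flip 90°) FIDs were collected for 4 min at rest (128 averages), 8 min during visual activation (256) and 8 min after (256). Time-domain fitting with prior knowledge gave PCr/ATP, Pi/PCr, Pi/ATP and pH. Scans ran on day −1 and 1.5 h post-dose on day 27; mixed-model ANCOVA used baseline as covariate.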"}, "[2]": {"system": "patients with early stage HD", "experiment": "Motor assessments and UHDRS", "assay_type": "in vivo, human", "settings": "Part 2; 25 mg s.c. once daily 28 d", "in_short": "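In Part 2 only, motor and neurocognitive tests were run at the start and 1.5 h after the final subcutaneous dose on day 28. Each parameter was analysed by mixed-model ANCOVA with treatment as fixed factor and baseline as covariate, with no multiplicity adjustment.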"}, "[3]": {"system": "mitochondrial function in calf muscle", "experiment": "Dynamic 31P-MRS of calf skeletal muscle", "assay_type": "in vivo, human", "in_short": "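Calf muscle was scanned by dynamic 31P-MRS at 7 T with a surface coil and an MRI-compatible pedal ergometer, before, during and after exercise (pulse-acquire, 2-s resolution, flip 45°, 1 average). Pi, PCr and ATP peaks were integrated. τPCr came from a monoexponential fit, and pH from the PCr–Pi frequency difference. Scans were repeated after a 10-min break if end-exercise pH was <6.8. Outliers deviating >5% (up to 10%) were removed. Timing: screening and day 7 (Part 1), day −1 and day 27 (Part 2), 1.5 h post-dose. Analysis was ANCOVA; the posthoc split used the pre-dose median.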"}, "[4]": {"system": "PBMCs", "assay_type": "cell-based, human", "settings": "Part 2; 25 mg s.c. once daily; after 27 days"}, "[5]": {"settings": "Part 1, 5 mg s.c. once daily 7 d, n=6, day 7"}, "[6]": {"settings": "Part 1, 15 mg s.c. once daily 7 d, n=6, day 7"}, "[7]": {"settings": "Part 1, 25 mg s.c. once daily 7 d, ANCOVA"}, "[8]": {"settings": "Part 1, 25 mg s.c. once daily 7 d, n=6, day 7"}, "[9]": {"settings": "Part 2, 25 mg s.c. once daily 28 d, ANCOVA"}, "[10]": {"settings": "Part 2, 25 mg s.c. once daily 28 d, n=11, day 27"}}, "note": "Where a SMILES comes first, the peptide text is derived from it. [ ]: non-standard residue; d: D form.", "data": [{"smiles": "N=C(N)NCCC[C@@H](NC(=O)[C@@H](N)Cc1ccccc1)C(=O)N[C@@H](Cc1ccccc1)C(=O)N[C@@H](CCCCN)C(N)=O", "note": "[SBT‐020, H‐Phe‐D‐Arg‐Phe‐Lys‐NH2] (H-F[dR]FK-NH2)", "values": [{"measurement": "Pi/PCr before visual stimulation (central 31P‐MRS), contrast vs placebo (95% CI)", "setting": "[1]; ANCOVA", "value": "0.0007 (−0.02, 0.02) P = .93"}, {"measurement": "Pi/PCr during visual stimulation (central 31P‐MRS), contrast vs placebo (95% CI)", "setting": "[1]; ANCOVA", "value": "0.004 (−0.03, 0.03) P = .81"}, {"measurement": "PCr/ATP after visual stimulation (central 31P‐MRS), LS mean", "setting": "[1]; n=11, day 27", "value": 0.9}, {"measurement": "PCr/ATP before visual stimulation (central 31P‐MRS), LS mean", "setting": "[1]; n=11, day 27", "value": 0.8}, {"measurement": "PCr/ATP during visual stimulation (central 31P‐MRS), LS mean", "setting": "[1]; n=11, day 27", "value": 0.8}, {"measurement": "PCr/ATP during‐after visual stimulation (central 31P‐MRS), LS mean", "setting": "[1]; n=11, day 27", "value": "−0.05"}, {"measurement": "PCr/ATP during‐before visual stimulation (central 31P‐MRS), LS mean", "setting": "[1]; n=11, day 27", "value": "−0.03"}, {"measurement": "Pi/ATP after visual stimulation (central 31P‐MRS), LS mean", "setting": "[1]; n=11, day 27", "value": 0.2}, {"measurement": "Pi/ATP before visual stimulation (central 31P‐MRS), LS mean", "setting": "[1]; n=11, day 27", "value": 0.2}, {"measurement": "Pi/ATP during visual stimulation (central 31P‐MRS), LS mean", "setting": "[1]; n=11, day 27", "value": 0.2}, {"measurement": "Pi/ATP during‐after visual stimulation (central 31P‐MRS), LS mean", "setting": "[1]; n=11, day 27", "value": "−0.02"}, {"measurement": "Pi/ATP during‐before visual stimulation (central 31P‐MRS), LS mean", "setting": "[1]; n=11, day 27", "value": "−0.01"}, {"measurement": "Pi/PCr after visual stimulation (central 31P‐MRS), LS mean", "setting": "[1]; n=11, day 27", "value": 0.2}, {"measurement": "Pi/PCr before visual stimulation (central 31P‐MRS), LS mean", "setting": "[1]; n=11, day 27", "value": 0.2}, {"measurement": "Pi/PCr during visual stimulation (central 31P‐MRS), LS mean", "setting": "[1]; n=11, day 27", "value": 0.2}, {"measurement": "Pi/PCr during‐after visual stimulation (central 31P‐MRS), LS mean", "setting": "[1]; n=11, day 27", "value": "−0.005"}, {"measurement": "Pi/PCr during‐before visual stimulation (central 31P‐MRS), LS mean", "setting": "[1]; n=11, day 27", "value": "−0.006"}, {"measurement": "Effect on motor function", "setting": "[2]", "value": "no effect"}, {"measurement": "τPCr with 31P‐MRS, contrast vs placebo (95% CI)", "setting": "[3]; Part 1, 5 mg s.c. once daily 7 d, ANCOVA", "value": "6.505 (−3.4601, 16.4696) P = .1844 s"}, {"measurement": "PCr/ATP resting phase 31P‐MRS scan, LS mean", "setting": "[3]; [5]", "value": 3.7838}, {"measurement": "PCr/pi resting phase 31P‐MRS scan, LS mean", "setting": "[3]; [5]", "value": 9.9289}, {"measurement": "τPCr with 31P‐MRS, LS mean", "setting": "[3]; Part 1, 5 mg s.c. once daily 7 d, n=6, day 7, 1.5 h post dose", "value": 40.9016, "unit": "s"}, {"measurement": "τPCr with 31P‐MRS, contrast vs placebo (95% CI)", "setting": "[3]; Part 1, 15 mg s.c. once daily 7 d, ANCOVA", "value": "8.807 (−1.0294, 18.6436) P = .0757 s"}, {"measurement": "PCr/ATP resting phase 31P‐MRS scan, LS mean", "setting": "[3]; [6]", "value": 3.8400}, {"measurement": "PCr/pi resting phase 31P‐MRS scan, LS mean", "setting": "[3]; [6]", "value": 11.5607}, {"measurement": "τPCr with 31P‐MRS, LS mean", "setting": "[3]; Part 1, 15 mg s.c. once daily 7 d, n=6, day 7, 1.5 h post dose", "value": 43.2040, "unit": "s"}, {"measurement": "PCr/pi resting phase 31P‐MRS scan, contrast vs placebo (95% CI)", "setting": "[3]; [7]", "value": "0.7604 (−1.0773, 2.598) P = .3948"}, {"measurement": "τPCr with 31P‐MRS, contrast vs placebo (95% CI)", "setting": "[3]; [7]", "value": "5.477 (−5.5072, 16.4620) P = .3047 s"}, {"measurement": "PCr/ATP resting phase 31P‐MRS scan, LS mean", "setting": "[3]; [8]", "value": 3.8510}, {"measurement": "PCr/pi resting phase 31P‐MRS scan, LS mean", "setting": "[3]; [8]", "value": 11.2289}, {"measurement": "τPCr with 31P‐MRS, LS mean", "setting": "[3]; Part 1, 25 mg s.c. once daily 7 d, n=6, day 7, 1.5 h post dose", "value": 39.8743, "unit": "s"}, {"measurement": "Mean τPCr after 7 days of treatment", "setting": "[3]; Part 1, 5‐mg cohort, baseline mean 41.9", "value": 42.5, "unit": "s"}, {"measurement": "Mean τPCr after 7 days of treatment", "setting": "[3]; Part 1, 15‐mg cohort, baseline mean 40.0", "value": 43.1, "unit": "s"}, {"measurement": "Mean τPCr after 7 days of treatment", "setting": "[3]; Part 1, 25‐g cohort (so in the source), baseline mean 39.2", "value": 38.8, "unit": "s"}, {"measurement": "Effect on τPCr, ∆Ψm and percentage of dysfunctional PBMCs", "setting": "[3]; Part 1, after 7 days of treatment, 5, 15, 25 mg", "value": "No overall or dose‐related effects"}, {"measurement": "PCr/ATP resting phase 31P‐MRS scan, contrast vs placebo (95% CI)", "setting": "[3]; [9]", "value": "−.07 (−0.3, 0.2) P = .54"}, {"measurement": "PCr/pi resting phase 31P‐MRS scan, contrast vs placebo (95% CI)", "setting": "[3]; [9]", "value": "0.1 (−2.0, 2.1) P = .94"}, {"measurement": "τPCr with 31P‐MRS, contrast vs placebo (95% CI)", "setting": "[3]; [9]", "value": "2.8 (−9.3, 15.0) P = .63 sec"}, {"measurement": "PCr/ATP resting phase 31P‐MRS scan, LS mean", "setting": "[3]; [10]", "value": 3.7}, {"measurement": "PCr/pi resting phase 31P‐MRS scan, LS mean", "setting": "[3]; [10]", "value": 10.2}, {"measurement": "τPCr with 31P‐MRS, LS mean", "setting": "[3]; Part 2, 25 mg s.c. once daily 28 d, n=11, day 27, 1.5 h post dose", "value": 40.8, "unit": "s"}, {"measurement": "Change of τPCr, posthoc", "setting": "[3]; Part 2, active, high mitochondrial function group (τPCr of < 42.4 s)", "value": "did not decrease"}, {"measurement": "Effect on τPCr, ∆Ψm and percentage of dysfunctional PBMCs", "setting": "[3]; Part 2, after 28 days of treatment, 25 mg", "value": "No overall effects"}, {"measurement": "Effect on ∆Ψm values and half maximal inhibitory concentration values for carvedilol and verapamil", "setting": "[4]", "value": "no effect"}]}]}
